The values below come from ChEMBL document CHEMBL4049453, “Discovery of Mixed Pharmacology Melanocortin-3 Agonists and Melanocortin-4 Receptor Tetrapeptide Antagonist Compounds (TACOs) Based on the Sequence Ac-Xaa1-Arg-(pI)DPhe-Xaa4-NH2” (J Med Chem, 2017).

Structures are written as SMILES. The source made the active and inactive calls. The calls are words filed in the database; no cut-off is given here. Non-standard residues stand in square brackets, D forms with d. Residues, ends and D or L forms follow the SMILES beside them. Bip = N[C@@H](Cc1ccc(-c2ccccc2)cc1)C(=O)O; dPhe(4-I) = N[C@H](Cc1ccc(I)cc1)C(=O)O; 2Nal = N[C@@H](Cc1ccc2ccccc2c1)C(=O)O; d2Nal = N[C@H](Cc1ccc2ccccc2c1)C(=O)O; Bta = N[C@@H](Cc1csc2ccccc12)C(=O)O

Series [1] addresses T1, Melanocortin receptor 4 (Mus musculus, UniProt P56450). Description: Agonist activity at mouse MC4R expressed in HEK293 cells assessed as induction of cAMP accumulation after 2 hrs by alpha screen assay. In kind it is cell-based. (Cyclic AMP is a second messenger, typically raised through Gs and lowered through Gi signalling.)
For series [2], the target named is T1, Melanocortin receptor 4. Description: Agonist activity at mouse MC4R expressed in HEK293 cells assessed as induction of cAMP accumulation up to 100 uM after 2 hrs by alpha screen assay relative to NDP-MSH. The format is cell-based. To be noted: read-out: Activity.
Series [3] deals with T1, Melanocortin receptor 4. Description: Agonist activity at mouse MC4R expressed in HEK293 cells assessed as induction of cAMP accumulation at 100 uM after 2 hrs by alpha screen assay relative to NDP-MSH. In kind it is cell-based. The gist of the method: (§1)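 HEK293 stably expressing mouse MC1R/MC3R/MC4R/MC5R (pCDNA3). Cells in stimulation buffer (HBSS, 0.5 mM IBMX, 5 mM HEPES, 0.1% BSA, pH 7.4) at 1000 cells/μL with anti-cAMP acceptor beads. Ligand given 10−4 to 10−10 M (or 10−6 to 10−12 M) for 2 h at RT in the dark, then donor beads/biotin-cAMP lysis mix for 2 h. AlphaScreen cAMP read-out, normalized to 10−6 M NDP-MSH as 100%.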

Series [4] addresses Melanocortin receptor 5 (Mus musculus) (UniProt P41149). Description: Agonist activity at mouse MC5R expressed in HEK293 cells assessed as induction of cAMP accumulation at 100 uM after 2 hrs by alpha screen assay relative to NDP-MSH. In kind it is functional, cell-based. An outline of the steps: as §1
Series [5] concerns the target Melanocyte-stimulating hormone receptor (Mus musculus) (UniProt Q01727). Description: Agonist activity at mouse MC1R expressed in HEK293 cells assessed as induction of cAMP accumulation at 100 uM after 2 hrs by alpha screen assay relative to NDP-MSH. In kind it is functional, cell-based. An outline of the steps: as §1
The target of series [6] is Melanocortin receptor 4 (Mus musculus) (UniProt P56450). Description: Antagonist activity at mouse MC4R expressed in HEK293 cells assessed as inhibition of NDP-MSH induced-cAMP accumulation up to 10 uM after 2 hrs by alpha screen assay. In kind it is functional, cell-based. An outline of the steps: (§2)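 mouse MC3R or MC4R in stably transfected HEK293 cells, AlphaScreen cAMP assay (IBMX stimulation buffer, 2 h RT incubation, then 2 h with donor-bead lysis mix). […] Run in triplicate.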
Chain of Melanocortin receptor 4 (Mus musculus) (P56450 whole entry): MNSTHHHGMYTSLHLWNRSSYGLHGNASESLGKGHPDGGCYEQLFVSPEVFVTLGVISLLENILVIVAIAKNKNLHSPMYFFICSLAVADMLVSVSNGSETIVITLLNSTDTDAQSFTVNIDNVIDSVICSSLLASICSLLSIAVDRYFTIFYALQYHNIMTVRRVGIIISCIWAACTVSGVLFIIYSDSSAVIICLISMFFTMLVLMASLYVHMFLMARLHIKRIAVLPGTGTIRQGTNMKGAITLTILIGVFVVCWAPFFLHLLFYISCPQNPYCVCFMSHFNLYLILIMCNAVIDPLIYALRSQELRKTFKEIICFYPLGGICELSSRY

Series [7] addresses Melanocortin receptor 3 (Mus musculus) (UniProt P33033). Put plainly: Agonist activity at mouse MC3R expressed in HEK293 cells assessed as induction of cAMP accumulation at 100 uM after 2 hrs by alpha screen assay relative to NDP-MSH. In kind it is functional, cell-based. An outline of the steps:
as §1

The target is the same in series [8]. Description: Antagonist activity at mouse MC3R expressed in HEK293 cells assessed as inhibition of NDP-MSH induced-cAMP accumulation up to 10 uM after 2 hrs by alpha screen assay. In kind it is functional, cell-based. The gist of the method: as §2
Series [9] addresses Melanocortin receptor 3 (Homo sapiens) (UniProt P41968). Description: Binding affinity to human MC3R expressed in CHO cells assessed by radioligand displacement.
Series [10] has as its target T2, Melanocortin receptor 4 (Homo sapiens, UniProt P32245). Description: Agonist activity at human MC4R expressed in CHO cells assessed as induction of cAMP activation after 45 mins. In kind it is cell-based. To be noted: 0.75 h.
The target of series [11] is T2, Melanocortin receptor 4. Put plainly: Antagonist activity at human MC4R expressed in CHO cells assessed as inhibition of aplha MSH-induced cAMP activation after 45 mins. The format is functional, cell-based.
The target of series [12] is T2, Melanocortin receptor 4. Description: Agonist activity at human MC4R expressed in CHO cells assessed as induction of cAMP activation after 45 mins relative to alpha MSH. The format is cell-based. The note with it: 0.75 h.
The target of series [13] is Melanocyte-stimulating hormone receptor (Mus musculus) (UniProt Q01727). Description: Agonist activity at mouse MC1R expressed in HEK293 cells assessed as induction of cAMP accumulation up to 100 uM after 2 hrs by alpha screen assay relative to NDP-MSH. The format is functional, cell-based. The gist of the method: as §1
Chain of Melanocyte-stimulating hormone receptor (Mus musculus) (Q01727 whole entry, looked up): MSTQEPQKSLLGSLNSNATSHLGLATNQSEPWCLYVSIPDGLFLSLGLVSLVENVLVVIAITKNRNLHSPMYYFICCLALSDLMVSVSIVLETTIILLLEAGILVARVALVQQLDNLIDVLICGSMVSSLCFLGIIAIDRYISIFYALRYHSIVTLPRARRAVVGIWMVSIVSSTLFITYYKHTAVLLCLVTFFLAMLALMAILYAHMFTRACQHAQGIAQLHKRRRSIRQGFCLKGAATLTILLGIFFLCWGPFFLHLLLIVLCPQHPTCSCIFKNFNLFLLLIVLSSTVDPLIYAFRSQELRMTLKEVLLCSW
Series [14] concerns the target Melanocortin receptor 3 (Mus musculus) (UniProt P33033). Put plainly: Agonist activity at mouse MC3R expressed in HEK293 cells assessed as induction of cAMP accumulation up to 100 uM after 2 hrs by alpha screen assay relative to NDP-MSH. The format is functional, cell-based. An outline of the steps:
as §1

Series [15] addresses Melanocortin receptor 5 (Mus musculus) (UniProt P41149). Description: Agonist activity at mouse MC5R expressed in HEK293 cells assessed as induction of cAMP accumulation up to 100 uM after 2 hrs by alpha screen assay relative to NDP-MSH. In kind it is functional, cell-based. The gist of the method:
as §1

Chain of Melanocortin receptor 5 (Mus musculus) (P41149 whole entry): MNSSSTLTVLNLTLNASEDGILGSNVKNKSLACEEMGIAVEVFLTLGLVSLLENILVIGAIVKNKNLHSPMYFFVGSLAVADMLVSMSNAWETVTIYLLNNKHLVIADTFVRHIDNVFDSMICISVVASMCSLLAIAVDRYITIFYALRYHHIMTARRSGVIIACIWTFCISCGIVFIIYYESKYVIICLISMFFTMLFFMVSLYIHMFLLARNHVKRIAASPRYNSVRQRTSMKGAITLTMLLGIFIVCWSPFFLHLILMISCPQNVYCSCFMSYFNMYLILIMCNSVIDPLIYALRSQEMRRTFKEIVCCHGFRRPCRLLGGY
T2 sequence (P32245 whole entry): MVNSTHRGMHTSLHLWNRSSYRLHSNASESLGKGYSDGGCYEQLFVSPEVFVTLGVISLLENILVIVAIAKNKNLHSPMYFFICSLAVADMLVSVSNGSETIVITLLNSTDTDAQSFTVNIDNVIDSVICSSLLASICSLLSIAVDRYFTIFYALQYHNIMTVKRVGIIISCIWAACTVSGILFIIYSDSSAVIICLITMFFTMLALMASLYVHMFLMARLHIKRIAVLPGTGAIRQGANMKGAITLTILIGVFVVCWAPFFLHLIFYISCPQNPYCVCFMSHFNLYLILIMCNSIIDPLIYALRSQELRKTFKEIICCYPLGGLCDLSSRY
Chain of Melanocortin receptor 3 (Mus musculus) (P33033 whole entry): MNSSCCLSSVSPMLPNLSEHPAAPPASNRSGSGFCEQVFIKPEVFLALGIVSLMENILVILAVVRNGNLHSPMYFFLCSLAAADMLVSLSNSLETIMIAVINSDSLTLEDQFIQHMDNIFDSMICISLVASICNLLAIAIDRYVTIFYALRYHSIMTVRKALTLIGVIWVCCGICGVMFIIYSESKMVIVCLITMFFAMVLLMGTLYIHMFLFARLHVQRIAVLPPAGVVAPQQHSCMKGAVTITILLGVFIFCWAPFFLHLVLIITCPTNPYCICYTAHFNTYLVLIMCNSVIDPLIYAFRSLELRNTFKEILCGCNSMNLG
T1 sequence (P56450 whole entry): as the sequence (P56450 whole entry) above
Chain of Melanocortin receptor 3 (Homo sapiens) (P41968 whole entry): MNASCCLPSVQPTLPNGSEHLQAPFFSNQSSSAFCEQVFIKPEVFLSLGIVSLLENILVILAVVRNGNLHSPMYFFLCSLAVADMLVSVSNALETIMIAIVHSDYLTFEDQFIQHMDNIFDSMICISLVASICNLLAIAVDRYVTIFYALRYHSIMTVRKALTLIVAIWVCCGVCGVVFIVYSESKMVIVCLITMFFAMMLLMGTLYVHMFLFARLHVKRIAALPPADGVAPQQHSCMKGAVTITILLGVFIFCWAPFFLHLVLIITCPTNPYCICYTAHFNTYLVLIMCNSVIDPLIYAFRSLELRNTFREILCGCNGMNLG

For the compound `CC(=O)N[C@@H](CCCNC(=N)N)C(=O)N[C@@H](CCCNC(=N)N)C(=O)N[C@H](Cc1ccc(I)cc1)C(=O)N[C@H](Cc1ccc2ccccc2c1)C(N)=O`, on Melanocortin receptor 4 [1], the EC50 is > 100000 nM. Further, on Melanocortin receptor 4 [2], the Emax was < 20%.

`CC(=O)N[C@@H](Cc1csc2ccccc12)C(=O)N[C@@H](CCCNC(=N)N)C(=O)N[C@H](Cc1ccc(I)cc1)C(=O)N[C@H](Cc1ccc2ccccc2c1)C(N)=O`: the Activity was 38% on Melanocortin receptor 4 [3], 41% in [4], 36% in [5] and 34% in [7]. In addition, the inhibition result in [6] and in [8] was “inactive” in each case.

The compound `N=C(N)NCCC[C@H](NC(=O)[C@@H](Cc1ccc(I)cc1)NC(=O)[C@@H]1Cc2ccccc2CN1)C(=O)N[C@@H](Cc1c[nH]c2ccccc12)C(N)=O` had a half-inhibitory concentration (IC50) in [9] of 75 nM. Moreover, at Melanocortin receptor 4 [10], the Activity is listed as 0.3 nM. Besides, the Ki at Melanocortin receptor 4 [11] was found to be 0.79 nM. The Kb at Melanocortin receptor 4 [11] (read-out: pA2 (converted)) is 0.794 nM. Also, the Emax on Melanocortin receptor 4 [12] was > 35%.

In the case of `CC(=O)N[C@@H](Cc1ccc2ccccc2c1)C(=O)N[C@@H](CCCNC(=N)N)C(=O)N[C@H](Cc1ccc(I)cc1)C(=O)N[C@@H](Cc1ccc2ccccc2c1)C(N)=O` (Ac-[2Nal]R[dPhe(4-I)][2Nal]-NH2), the inhibition result in series [6] and in [8] was “inactive” throughout. The Activity in series [7] is 39%. The Emax on Melanocortin receptor 4 [2] was < 20%.

Turning to `CC(=O)N[C@@H](Cc1ccc(-c2ccccc2)cc1)C(=O)N[C@@H](CCCNC(=N)N)C(=O)N[C@H](Cc1ccc(I)cc1)C(=O)N[C@@H](Cc1ccc(-c2ccccc2)cc1)C(N)=O` (Ac-[Bip]R[dPhe(4-I)][Bip]-NH2), the inhibition entry in [6] and in [8] was “inactive” each time. In addition, the Activity in series [13], in series [14] and in series [15] was < 20% throughout.

`CC(=O)N[C@H](Cc1ccc2ccccc2c1)C(=O)N[C@@H](CCCNC(=N)N)C(=O)N[C@H](Cc1ccc(I)cc1)C(=O)N[C@@H](Cc1csc2ccccc12)C(N)=O` (Ac-[d2Nal]R[dPhe(4-I)][Bta]-NH2): the Activity in series [15] was < 20%.

Take `CC(=O)N[C@H](Cc1ccc2ccccc2c1)C(=O)N[C@@H](CCCNC(=N)N)C(=O)N[C@H](Cc1ccc(I)cc1)C(=O)NC(Cc1ccccc1)C(N)=O` (stereo in doubt): the Activity in series [14] and in series [15] was < 20% in each case. Moreover, on Melanocortin receptor 4 [2], the Emax was < 20%.

A word on the EC50: it is the concentration at which the effect is half-maximal. One may read the IC50 as the midpoint of a concentration-inhibition curve. One may read the Ki as a dissociation constant, usually derived from enzyme kinetics or from competition with a known ligand.
